# Experimental data as given in ChEMBL document CHEMBL4699451, “Discovery of BIIB068: A Selective, Potent, Reversible Bruton's Tyrosine Kinase Inhibitor as an Orally Efficacious Agent for Autoimmune Diseases” (J Med Chem, 2020).
# Columns and labels:
# [1] = Toxicity in cynomolgus monkey assessed as effect on clinical sign measured up to 13 weeks; design: species or system Macaca fascicularis; details: in vivo, 2184 h
# How it was run: (§1)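 GLP toxicity studies lasting up to 13 weeks, run in Sprague-Dawley rats and cynomolgus monkeys.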
# [2] = Toxicity in Sprague-Dawley rat assessed as change in ECG measured up to 13 weeks; details: in vivo, 2184 h; how it was run: as §1
# Cytochrome P450 1A2 = target: T1, Cytochrome P450 1A2 (Homo sapiens, UniProt P05177); experiment: Induction of CYP1A2 in human hepatocytes up to 50 uM; format: ADME, cell-based, Hepatocyte
# T1 sequence (P05177 whole entry): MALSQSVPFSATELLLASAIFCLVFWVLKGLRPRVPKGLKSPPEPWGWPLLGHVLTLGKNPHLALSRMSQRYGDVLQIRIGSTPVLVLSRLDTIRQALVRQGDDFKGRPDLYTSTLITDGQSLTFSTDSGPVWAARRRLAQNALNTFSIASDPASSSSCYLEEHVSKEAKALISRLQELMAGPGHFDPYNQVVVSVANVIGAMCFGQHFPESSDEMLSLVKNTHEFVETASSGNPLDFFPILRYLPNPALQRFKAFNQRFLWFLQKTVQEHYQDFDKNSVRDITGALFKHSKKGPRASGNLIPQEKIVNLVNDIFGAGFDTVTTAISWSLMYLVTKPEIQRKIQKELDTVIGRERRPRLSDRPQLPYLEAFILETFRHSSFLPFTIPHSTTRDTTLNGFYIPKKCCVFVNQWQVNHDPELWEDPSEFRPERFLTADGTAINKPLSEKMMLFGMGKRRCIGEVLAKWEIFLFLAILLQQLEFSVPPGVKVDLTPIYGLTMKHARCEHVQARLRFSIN
# How it was run: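 Sandwich-cultured human hepatocytes exposed at concentrations up to 50 μM; induction of CYP1A2, 2B6 and 3A4 assessed.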
# [3] = Toxicity in cynomolgus monkey assessed as effect on organ weight measured up to 13 weeks; design: species or system Macaca fascicularis; details: in vivo, 2184 h; how it was run: as §1
structure (smiles),measurement,setting,value
Cc1cc(-c2ccnc(Nc3cnn(C)c3)n2)ccc1CNC(=O)N1CC(OC(C)C)C1,Activity,[1],Non-Toxic
same,Activity,[2],Non-Toxic
same,Activity,Cytochrome P450 1A2,Not Active
same,Activity,[3],Non-Toxic
